Reference: ChEMBL document CHEMBL1152859, “The novel phosphoramidate derivatives of NSAID 3-hydroxypropylamides: synthesis, cytostatic and antiviral activity evaluations” (Eur J Med Chem, 2009)
The source made the active and inactive calls. The rule behind the calls is not given here.

Tests used:
Punta Toro virus = experiment: Antiviral activity against Punta Toro virus infected in african green monkey Vero cells assessed as inhibition of virus-induced cytopathicity; type: functional, organism-based
How it was run: (§1)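 Cells were infected with 100 CCID50 of virus for 2 h, then residual virus was removed. Medium with graded compound concentrations was added and cultures were kept 3 days at 37 °C. Cytopathogenicity was scored microscopically. EC50 is the concentration reducing virus-induced cytopathogenicity by 50%.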

L1210 = experiment: Cytostatic activity against mouse L1210 cells after 48 hrs by MTT assay; type: functional, cell-based; conditions: L1210, 48 h
MIA PaCa-2 = experiment: Cytostatic activity against human MIAPaCa2 cells after 72 hrs by MTT assay; type: functional, cell-based; conditions: MIA PaCa-2, 72 h
How it was run: (§2)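 Monolayer cells were grown in DMEM with 10% FBS, 2 mM L-glutamine, penicillin and streptomycin at 37 °C under 5% CO2. They were seeded on day 0 at 1 × 10⁴ to 3 × 10⁴ cells/ml and exposed to five 10-fold dilutions (10⁻⁸ to 10⁻⁴ M) for 72 h, with a solvent control. Read-out was MTT. Quadruplicates in three experiments (WI 38: one experiment). IC50 by linear regression of percentage-of-growth.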

[1] = system: Vesicular stomatitis virus; experiment: Antiviral activity against Vesicular stomatitis virus infected in human HeLa cells assessed as inhibition of virus-induced cytopathicity; type: functional, organism-based
How it was run: (§3)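 Cell cultures were exposed for 2 h to 100 CCID50 of virus, and residual virus was then removed. Infected cells were further incubated with medium containing varying compound concentrations for 3 days at 37 °C. Virus-induced cytopathogenicity was scored microscopically. EC50 is the concentration giving a 50% reduction of cytopathogenicity.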

Coxsackievirus B4 [2] = experiment: Antiviral activity against Coxsackievirus B4 infected in african green monkey Vero cells assessed as inhibition of virus-induced cytopathicity; type: functional, organism-based; how it was run: as §1
[3] = Cytostatic activity against human Molt4/C8 cells after 72 hrs by MTT assay; type: functional, cell-based; conditions: MOLT-4, 72 h
Human alphaherpesvirus 3 = experiment: Antiviral activity against Varicella-Zoster virus infected in HEL cells assessed as inhibition of virus-induced cytopathicity; type: functional, organism-based
SW-620 = experiment: Cytostatic activity against human SW620 cells after 72 hrs by MTT assay; type: functional, cell-based; conditions: SW-620, 72 h; how it was run: as §2
Human alphaherpesvirus 2 = experiment: Antiviral activity against Herpes simplex virus 2 infected in HEL cells assessed as inhibition of virus-induced cytopathicity; type: functional, organism-based
[4] = system: Human immunodeficiency virus 1; experiment: Antiviral activity against HIV1 3B infected in human CEM cells assessed as inhibition of virus-induced cytopathicity; type: functional, organism-based; conditions: CCRF-CEM
CCRF-CEM = experiment: Cytostatic activity against human CEM cells after 72 hrs by MTT assay; type: functional, cell-based
Vaccinia virus = experiment: Antiviral activity against Vaccinia virus infected in HEL cells assessed as inhibition of virus-induced cytopathicity; type: functional, organism-based; conditions: Orthopoxvirus vaccinia; how it was run: as §3
Sindbis virus = experiment: Antiviral activity against Sindbis virus infected in african green monkey Vero cells assessed as inhibition of virus-induced cytopathicity; type: functional, organism-based; how it was run: as §1
[5] = system: Mammalian orthoreovirus 1; experiment: Antiviral activity against Reovirus 1 infected in african green monkey Vero cells assessed as inhibition of virus-induced cytopathicity; type: functional, organism-based; how it was run: as §1
MCF7 = experiment: Cytostatic activity against human MCF7 cells after 72 hrs by MTT assay; type: functional, cell-based; conditions: MCF7, 72 h; how it was run: as §2
[6] = system: Vesicular stomatitis virus; experiment: Antiviral activity against Vesicular stomatitis virus infected in HEL cells assessed as inhibition of virus-induced cytopathicity; type: functional, organism-based; how it was run: as §3
HeLa = experiment: Cytostatic activity against human HeLa cells after 72 hrs by MTT assay; type: functional, cell-based; how it was run: as §2
Human alphaherpesvirus 1 = experiment: Antiviral activity against Herpes simplex virus 1 infected in HEL cells assessed as inhibition of virus-induced cytopathicity; type: functional, organism-based
NCI-H460 = experiment: Cytostatic activity against human H460 cells after 72 hrs by MTT assay; type: functional, cell-based; conditions: NCI-H460, 72 h; how it was run: as §2
[7] = system: Respiratory syncytial virus; experiment: Antiviral activity against Respiratory syncytial virus infected in human HeLa cells assessed as inhibition of virus-induced cytopathicity; type: functional, organism-based; how it was run: as §1
[8] = system: Human immunodeficiency virus 2; experiment: Antiviral activity against HIV2 ROD infected in human CEM cells assessed as inhibition of virus-induced cytopathicity; type: functional, organism-based; conditions: CCRF-CEM
Human respirovirus 3 = experiment: Antiviral activity against Parainfluenza-3 virus infected in african green monkey Vero cells assessed as inhibition of virus-induced cytopathicity; type: functional, organism-based; how it was run: as §1
Coxsackievirus B4 [9] = experiment: Antiviral activity against Coxsackievirus B4 infected in human HeLa cells assessed as inhibition of virus-induced cytopathicity; type: functional, organism-based; how it was run: as §1
Cytomegalovirus = experiment: Antiviral activity against Cytomegalovirus infected in HEL cells assessed as inhibition of virus-induced cytopathicity; type: functional, organism-based
How it was run: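 Confluent HEL fibroblasts were infected with CMV strains Davis and AD-169 at 100 PFU per well for 2 h, then virus was removed. Graded concentrations were added in duplicate and cultures kept 7 days at 37 °C. Cytopathogenicity was scored microscopically after ethanol fixation and Giemsa staining. EC50 is the 50% reduction.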

[10] = Cytostatic activity against human WI38 cells after 72 hrs by MTT assay; type: ADME, cell-based; conditions: WI-38, 72 h; how it was run: as §2

Row | SMILES | Activity (Punta Toro virus) | IC50 (L1210) [µM] | IC50 (MIA PaCa-2) [µM] | Activity [1] | Activity (Coxsackievirus B4 [2]) | IC50 [3] [µM] | Activity (Human alphaherpesvirus 3) | IC50 (SW-620) [µM] | Activity (Human alphaherpesvirus 2) | Activity [4] | IC50 (CCRF-CEM) [µM] | Activity (Vaccinia virus) | Activity (Sindbis virus) | Activity [5] | IC50 (MCF7) [µM] | Activity [6] | IC50 (HeLa) [µM] | Activity (Human alphaherpesvirus 1) | IC50 (NCI-H460) [µM] | Activity [7] | also measured
1 | O=C(Cc1ccccc1Nc1c(Cl)cccc1Cl)NCCCO | inactive | 200 | 54 | inactive | inactive | 215 | inactive | 36 | inactive | inactive | 212 | inactive | inactive | inactive | 39 | inactive | 46 | inactive | 68 | inactive | Activity [8]: inactive; Activity (Human respirovirus 3): inactive; Activity (Coxsackievirus B4 [9]): inactive; Activity (Cytomegalovirus): inactive
2 | COC(=O)[C@H](C)NP(=O)(OCCCNC(=O)Cc1ccccc1Nc1c(Cl)cccc1Cl)Oc1ccc(Cl)cc1 (stereo not given in full) | inactive | 13 | 16 | inactive | inactive | 9.7 | inactive | 16 | inactive | inactive | 22 | inactive | inactive | inactive | 9 | inactive | 16 | inactive | 17 | inactive | IC50 [10]: 18 µM; Activity [8]: inactive; Activity (Human respirovirus 3): inactive; Activity (Coxsackievirus B4 [9]): inactive; Activity (Cytomegalovirus): inactive
3 | COC(=O)[C@H](C)NP(=O)(OCCCNC(=O)C(C)c1cccc(Oc2ccccc2)c1)Oc1ccc(Cl)cc1 (stereo not given in full) | inactive | 24 | 5 | inactive | inactive | 39 | inactive | 7 | inactive | inactive | 38 | inactive | inactive | inactive | 12 | inactive | 6 | inactive | 13 | inactive | IC50 [10]: 20 µM; Activity [8]: inactive; Activity (Human respirovirus 3): inactive; Activity (Coxsackievirus B4 [9]): inactive; Activity (Cytomegalovirus): inactive
4 | CC(C(=O)NCCCO)c1cccc(C(=O)c2ccccc2)c1 (stereo not given) | inactive | 273 | > 100 | inactive | inactive | 97 | inactive | > 100 | inactive | inactive | 71 | inactive | inactive | inactive | > 100 | inactive | > 100 | inactive | > 100 | inactive | Activity [8]: inactive; Activity (Human respirovirus 3): inactive; Activity (Coxsackievirus B4 [9]): inactive; Activity (Cytomegalovirus): inactive
5 | CC(C)Cc1ccc(C(C)C(=O)NCCCO)cc1 (stereo not given) | inactive | 213 | ≥ 100 | inactive | inactive | 93 | inactive | > 100 | inactive | inactive | 55 | inactive | inactive | inactive | > 100 | inactive | > 100 | inactive | > 100 | inactive | Activity [8]: inactive; Activity (Human respirovirus 3): inactive; Activity (Coxsackievirus B4 [9]): inactive; Activity (Cytomegalovirus): inactive
6 | COc1ccc2c(c1)c(CC(=O)NCCCO)c(C)n2C(=O)c1ccc(Cl)cc1 | inactive | 179 | 44 | inactive | inactive | 113 | inactive | 47 | inactive | inactive | 78 | inactive | inactive | inactive | 22 | inactive | 26 | inactive | > 100 | inactive | Activity [8]: inactive; Activity (Human respirovirus 3): inactive; Activity (Coxsackievirus B4 [9]): inactive; Activity (Cytomegalovirus): inactive
7 | CC(C(=O)NCCCO)c1cccc(Oc2ccccc2)c1 (stereo not given) | inactive | 230 | > 100 | inactive | inactive | 99 | inactive | > 100 | inactive | inactive | 71 | inactive | inactive | inactive | > 100 | inactive | > 100 | inactive | > 100 | inactive | Activity [8]: inactive; Activity (Human respirovirus 3): inactive; Activity (Coxsackievirus B4 [9]): inactive; Activity (Cytomegalovirus): inactive
8 | COC(=O)[C@H](C)NP(=O)(OCCCNC(=O)C(C)c1ccc(CC(C)C)cc1)Oc1ccc(Cl)cc1 (stereo not given in full) | inactive | 64 | 13 | inactive | inactive | 48 | inactive | 21 | inactive | inactive | 90 | inactive | inactive | inactive | 14 | inactive | 15 | inactive | 19 | inactive | IC50 [10]: 21 µM; Activity [8]: inactive; Activity (Human respirovirus 3): inactive; Activity (Coxsackievirus B4 [9]): inactive; Activity (Cytomegalovirus): inactive
9 | COC(=O)[C@H](C)NP(=O)(OCCCNC(=O)Cc1c(C)n(C(=O)c2ccc(Cl)cc2)c2ccc(OC)cc12)Oc1ccc(Cl)cc1 (stereo not given in full) | inactive | 24 | 8 | inactive | inactive | 28 | inactive | 15 | inactive | inactive | 11 | inactive | inactive | inactive | 16 | inactive | 17 | inactive | 18 | inactive | IC50 [10]: 16 µM; Activity [8]: inactive; Activity (Human respirovirus 3): inactive; Activity (Coxsackievirus B4 [9]): inactive; Activity (Cytomegalovirus): inactive
